Screening data deposited in PubChem by Sanford-Burnham Center for Chemical Genomics.
In the library only some 1.7% were active in any assay of this set; here they are far more common.
MT1-MMP act inh: blockers of MT1-MMP proenzyme processing, primary screen, HT1080 RFP-PRO-GFP cells, GFP/RFP fluorescence; Matrix metalloproteinase-14 (Homo sapiens), P50281; GFP/RFP ratio fluorescence, overnight; percent of plate control window, DMSO zero; GFP/RFP ratio change, % at 20 µM; hit rate 0.061% among 360,000; AID 651647, 2012;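 active = GFP/RFP ratio change of at least 30% with cell ATP level not reduced by more than half and red fluorescence within 50% of control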
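Material: RFP-PRO-GFP reporter HT1080 cells. Dosing: single-point 20 µM compound, 1% DMSO. Controls: DMSO and RFP-L50D-GFP cell wells. Timing: cells overnight before dosing, compound overnight, 37 °C, 5% CO2. Measure: GFP/RFP fluorescence ratio.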
SKN-1 block: suppressors of acrylamide-induced Pgst-4::GFP reporter in worms, primary screen, SKN-1 inhibitor project, whole organism, uHTS, GFP/RFP fluorescence ratio, strain VP596 | C. elegans VP596 Pgst-4::GFP/RFP ratio, 24 h | inhibition, % at 21.8 µM | hit rate 0.49% among 360,000 | AID 624304, 2012;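 active = interference check ratio from 0.5 to 1.5 plus GFP to RFP signal ratio inhibition reaching or exceeding a fixed threshold, cut at about 30% in these data, passing the limit was not always enough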
PABP FP inh: PABP poly(A) RNA binding inhibitors, primary screen, biochemical, fluorescence polarization, uHTS; inhibition, % at 35 µM; hit rate 1% among 290,000;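 also: calls also rest on retests at 20 µM and on dose response follow-up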
Target sequence (P11940 whole entry, looked up): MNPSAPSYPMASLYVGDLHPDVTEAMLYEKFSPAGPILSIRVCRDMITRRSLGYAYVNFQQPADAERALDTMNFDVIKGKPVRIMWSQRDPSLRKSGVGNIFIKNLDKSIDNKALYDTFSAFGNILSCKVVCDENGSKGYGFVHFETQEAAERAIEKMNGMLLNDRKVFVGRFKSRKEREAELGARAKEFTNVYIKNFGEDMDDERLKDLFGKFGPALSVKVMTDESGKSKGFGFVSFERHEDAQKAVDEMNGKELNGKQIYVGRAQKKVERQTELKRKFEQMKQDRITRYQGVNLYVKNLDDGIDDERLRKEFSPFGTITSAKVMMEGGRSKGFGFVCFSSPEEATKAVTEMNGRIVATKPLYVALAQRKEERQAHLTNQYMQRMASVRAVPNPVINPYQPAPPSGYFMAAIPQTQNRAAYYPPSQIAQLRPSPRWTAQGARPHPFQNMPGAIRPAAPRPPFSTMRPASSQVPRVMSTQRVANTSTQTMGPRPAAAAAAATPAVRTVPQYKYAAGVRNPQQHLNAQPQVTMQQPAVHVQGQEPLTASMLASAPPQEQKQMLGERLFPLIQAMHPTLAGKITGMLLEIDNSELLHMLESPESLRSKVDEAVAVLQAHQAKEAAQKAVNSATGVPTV
eIF4H FP inh: human eIF4H binding inhibitors, primary screen, translation initiation inhibitor project, biochemical, uHTS, fluorescence polarization | AID 2012, 2009 | inhibition, % at 35 µM | eIF4H fluorescence polarization binding assay | Eukaryotic translation initiation factor 4H (Homo sapiens), Q15056 | hit rate 0.94% among 290,000;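 also: calls also rest on retests at 20 µM and on dose response follow-up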
PABP1 MLLE inh: inhibitors of PABP1 MLLE–PAM2 peptide binding, primary screen, biochemical, fluorescence polarization, FITC-PAM2, GST-MLLE. inhibition, % at 20 µM. Polyadenylate-binding protein 1 (Homo sapiens), P11940. hit rate 0.36% among 360,000. AID 588489, 2011; in the data active = inhibition above about 35%, passing the limit was not always enough
Each line names hits and unclear results; the compound was inactive in the other large screens. Unless noted, no rule for the calls is given here.

CCNc1nc(ON=C(C)C)nc(N(C)C)n1	none
N#C/C(=N\Nc1ccc(S(=O)(=O)N2CCCCCC2)cc1)C(N)=S	PABP1 MLLE inh 42
O=C(O/N=C1\C(=O)N(c2ccccc2)c2ccccc21)C1CC1	eIF4H FP inh active
Cn1c(=O)oc2cc(S(=O)(=O)N3CCC4(CC3)OCCO4)ccc21	PABP FP inh 101, eIF4H FP inh 95
Cc1[nH]nc2c1C(c1ccc(F)cc1)C(C#N)=C(N)O2 (stereo not given)	none
Cn1c(=O)[nH]c2c(Cl)nccc21	none
COc1ccc(C(N)=S)c(OC)c1	PABP1 MLLE inh 39
COc1ccc(/C(C)=N/N=C(\C)c2ccc(OC)cc2OC)c(OC)c1	none
OC(CN1CCN(C(c2ccccc2)c2ccccc2)CC1)c1ccccc1 (stereo not given)	SKN-1 block 40
COc1ccc(NC(=S)NC(NC(=O)c2ccccc2Cl)C(Cl)(Cl)Cl)c([N+](=O)[O-])c1 (stereo not given)	PABP1 MLLE inh 39
Oc1c(N=Nc2ccccn2)ccc2ccccc12	SKN-1 block 46
O=[N+]([O-])c1ccc(N2CCOCC2)cc1SCc1ccco1	PABP FP inh active, eIF4H FP inh 86
Cc1ccccc1NC(=O)CSc1nnc(-c2ccco2)n1N	none (no result: PABP FP inh, eIF4H FP inh)
CCOc1ccc(Nc2cc(Nc3ccccc3OCC)nc(C=C(C#N)C#N)n2)cc1	PABP FP inh 56
CCOC(=O)c1ccc(NC(=O)NCc2cccnc2)cc1	none
Cc1cccc(NC(=O)CSc2nc(N)cc(N)n2)c1	none
COc1ccc(NC(=O)CSc2ccc(NC(C)=O)cc2)cc1S(=O)(=O)N1CCOCC1	none (no result: PABP FP inh, eIF4H FP inh)
O=S(=O)(NC(=S)c1ccccc1)c1ccccc1	PABP1 MLLE inh 46 (no result: PABP FP inh, eIF4H FP inh)
c1csc(Cc2nn3c(-c4n[nH]c5c4CCC5)nnc3s2)c1	PABP FP inh 15
Cc1noc(C)c1CSc1nc2ccccc2s1	none
N/C(=N\OC(=O)COc1ccc(Cl)cc1)c1cccnc1	SKN-1 block 37
COc1ccc(/C=C/C(=O)Nc2ccccc2C(F)(F)F)cc1	none
CCC(C)NC(=O)[C@H]1N2C(=O)c3c(ccc(OC)c3OC)C2SC1(C)C (stereo not given in full)	PABP1 MLLE inh 43
CCOC(=O)C1=C(C)Nc2sc(C(=O)c3ccc(C)cc3)c(N)c2C1c1ccc(C(=O)OC)cc1 (stereo not given)	PABP FP inh active
CC(C)CCNC(=O)C(C)N(C(=O)c1snc(C(N)=O)c1N)c1cnc2ccccc2c1 (stereo not given)	PABP FP inh 51
Cc1cccc(NC(=O)CSc2nnc(-c3ccco3)c(-c3ccco3)n2)c1C	PABP FP inh 62, eIF4H FP inh 91
COc1ccc(NC(=O)N2C3CCCC2CC(NC(=O)c2ccccc2)C3)cc1 (stereo not given)	none
O=C(Cc1ccc(F)cc1)Nc1ccc2[nH]ncc2c1	none
Brc1ccc(/C=N/Nc2ccc3ccccc3n2)cc1	SKN-1 block 45.2 (no result: MT1-MMP act inh)
O=C(Nc1cc(C(F)(F)F)ccc1N1CCCCC1)C1=COCCO1	SKN-1 block 39 (no result: PABP FP inh, eIF4H FP inh)
CC(C)n1cc(CN2CCC(n3nccc3NC(=O)C3CCCC3)CC2)cn1	none
Cc1cc(C)c2c(n1)SCC(=O)N2CC(=O)Nc1ccc(F)cc1	none
COC(=O)c1scc2c(=O)cc(C(F)(F)F)[nH]c12	PABP1 MLLE inh 56
CC1(C(=O)Nc2ccc3c(c2)OCO3)Cc2c(-c3cccc(C(F)(F)F)c3)ccnc2O1 (stereo not given)	none (no result: PABP FP inh, eIF4H FP inh)
Cc1ccc2c(c1)S/C(=C\c1cccc[n+]1C)N2CCO	PABP FP inh 75
CC(=O)c1c(C)[nH]c(C(=O)CN2CCN(S(=O)(=O)c3ccccc3[N+](=O)[O-])CC2)c1C	none (no result: PABP FP inh, eIF4H FP inh)
c1ccc2c(c1)c1c(c3ccccc32)CN2CCCC2C1 (stereo not given)	none (no result: PABP FP inh, eIF4H FP inh)
O=C(Nc1nccs1)c1ccc(-c2ccc([N+](=O)[O-])cc2)o1	PABP FP inh inconclusive, eIF4H FP inh inconclusive
O=C(O)CNS(=O)(=O)c1ccc2c(c1)C(=O)c1cc(S(=O)(=O)NCC(=O)O)ccc1-2	SKN-1 block 29.3
COc1ccc2oc(=O)c(C(=O)NCc3ccccc3)cc2c1	none
COc1ccc(OC)c(C(=O)COC(=O)c2cccnc2Cl)c1	none
CCCCCCCN1CCC(=O)N([C@H](CO)CC(C)C)CC1	none
COc1ccc(NC(=O)c2csc(Cc3ccccc3)n2)cc1	none
Cc1ccc(Nc2nc(-c3cccs3)cs2)nc1	SKN-1 block 46
CC1=C/C(=C\c2ccc3c(c2)OCO3)C(=O)S1	none
Clc1ccc(-c2nnn(Cc3nc4ccccc4s3)n2)cc1	SKN-1 block 57
Cc1cc[n+](-c2[nH]c(=O)sc2/C=N/N=C(\[O-])c2ccccc2)cc1	PABP FP inh 35, PABP1 MLLE inh 39
O=C1/C(=C/c2ccccc2)CCCc2ccccc21	SKN-1 block 47
CCOc1ccc(-n2cc(-c3ccccc3)c3c(=S)nc[nH]c32)cc1	PABP1 MLLE inh 39
O=C(NCC1CCCO1)C1CC(=O)N(c2ccc(Cl)cc2)C1 (stereo not given)	none (no result: MT1-MMP act inh)
CCN1CCc2c(C#N)c(N3CCOCC3)nc(NCCO)c2C1	PABP1 MLLE inh 78.8
Cc1cccc(NC(=O)CSc2nnc(-c3ccco3)c(-c3ccco3)n2)c1	PABP FP inh 73
COc1ccc(C(CNC(=O)c2ccc(OCc3csc(C)n3)cc2)N2CCCC2)cc1 (stereo not given)	none (no result: PABP FP inh, eIF4H FP inh)
Nc1nc2ccc(S(=O)(=O)N3CCCCC3)cc2s1	PABP1 MLLE inh 42
Cc1ccc2nc(C)c(C(=O)NN=C3CCN(C)CC3)n2c1	none
NS(=O)(=O)c1ccc(NNC(=O)c2sccc2Cl)cc1	none
CCN(C(=O)COC(=O)c1ccccc1Oc1ccccc1)c1c(N)n(Cc2ccccc2)c(=O)[nH]c1=O	none (no result: PABP FP inh, eIF4H FP inh)
Cc1ccc(/C=c2\sc3nc(-c4ccccc4Br)nn3c2=O)o1	none
COc1ccc(OCc2nn3c(-c4ccco4)nnc3s2)cc1	none
